The text below walks through data of PMC5116011 (The Journal of antibiotics, 2016).

The conditions of data set [1]: E. coli enterobactin; ref [42]; cited from earlier work.
The test system of data set [2] is E. coli ATCC 35218 (Low-level TEM-1). As to the kind of experiment: MIC with and without clavulanic acid. The format is cell-based. In outline: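 Mueller-Hinton broth microdilution per CLSI, run in parallel without and with the β-lactamase inhibitor clavulanic acid (6 µg/ml). MH-broth-grown inoculum was at 10^5 CFU/ml final, with test compound at 200–0.2 µg/ml final. Incubation was 37°C, 18–20 h, and the visible-growth endpoint was read. At least duplicate determinations; the mean MIC was reported.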

The next data set concerns E. coli BW25113. As to the kind of experiment: MIC, microbroth dilution in Mueller-Hinton broth. It is filed as cell-based, Escherichia coli. As to conditions: for MIC EC MH+BP/CCCP / MIC EC +: E. coli BW25113; for MIC EC MH+BP/CCCP: MH broth with 30 µg/ml 2,2′-bipyridyl and 50 µg/ml CCCP; for MIC EC +: with clavulanic acid (6µg/ml); for MIC: Escherichia coli, BW25113, read-out: MIC EC, E. coli BW25113, Mueller-Hinton broth (Table 2). (In general: Dilution methods test growth across graded concentrations, often in twofold steps.)

The test system of the next data set is B. anthracis sterne. As to the kind of experiment: microbe, parasite or virus in culture. It is filed as cell-based. The following applies: Bacillus anthracis, read-out: MIC BA.
For a further data set, the system named is E. faecalis ATCC33186. As to the kind of experiment: MIC, microbroth dilution in Mueller-Hinton broth. The format is cell-based. The following applies: Enterococcus faecalis, ATCC33186, read-out: MIC EF. A digest of the protocol:
(§1)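 CLSI broth microdilution in cation-adjusted Mueller-Hinton broth. Inocula were grown from MH agar colonies in MH broth, with a final inoculum of 10^5 CFU/ml. Test compound final range was 200–0.2 µg/ml, incubated 37°C for 18–20 h. MIC was the lowest concentration preventing visible growth. Runs were at least duplicate, and the mean MIC was reported.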

For a further data set, the system named is S. pneumoniae R6. As to the kind of experiment: MIC, microbroth dilution in Mueller-Hinton broth. The format is cell-based. The following applies: Streptococcus pneumoniae, R6, read-out: MIC SP. A digest of the protocol: as §1
The subject of a further data set is P. vulgaris ATCC 33420. As to the kind of experiment: MIC, microbroth dilution in Mueller-Hinton broth. The format is cell-based. As to conditions: Proteus vulgaris, ATCC33420, read-out: MIC PV.
The test system of a further data set is P. aeruginosa PA01. As to the kind of experiment: MIC, microbroth dilution in Mueller-Hinton broth. It is filed as cell-based, Pseudomonas aeruginosa. The following applies: for MIC PA MH+BP/CCCP / MIC PA +: P. aeruginosa PA01; for MIC PA MH+BP/CCCP: MH broth with 30 µg/ml 2,2′-bipyridyl and 50 µg/ml CCCP; for MIC PA +: with clavulanic acid (6µg/ml); for MIC: Pseudomonas aeruginosa.

Data set [3] deals with S. aureus -ATCC29213 (MSSA). As to the kind of experiment: MIC, microbroth dilution in Mueller-Hinton broth. The following applies: Staphylococcus aureus, read-out: MIC MSSA. It is filed as cell-based. A digest of the protocol: as §1
The next data set concerns B. subtilis ATCC23857. As to the kind of experiment: MIC, microbroth dilution in Mueller-Hinton broth. It is filed as cell-based. The following applies: Bacillus subtilis, ATCC23857, read-out: MIC BS. In outline:
as §1

A further data set relates to S. pyogenes ATCC700294. As to the kind of experiment: MIC, microbroth dilution in Mueller-Hinton broth. The format is cell-based. The following applies: Streptococcus pyogenes, ATCC700294, read-out: MIC SPy. A digest of the protocol:
as §1

In the next data set the test system is P. mirabilis ATCC 25933. As to the kind of experiment: MIC, microbroth dilution in Mueller-Hinton broth. It is filed as cell-based. The following applies: Proteus mirabilis, ATCC25933, read-out: MIC PM.
Data set [4] relates to E. coli BW25113 ΔtolC derivative JW5503-1. As to the kind of experiment: MIC, microbroth dilution in Mueller-Hinton broth. It is filed as cell-based, Escherichia coli. The following applies: for MIC: Escherichia coli.
In data set [5] the test system is E. coli BW25113 ΔampC derivative JW4111-2. The format is cell-based, Escherichia coli. As to conditions: for MIC: Escherichia coli, BW25113, read-out: MIC ECΔampC −.
The test system of a further data set is S. aureus NRS 70 (MRSA). As to the kind of experiment: MIC, microbroth dilution in Mueller-Hinton broth. It is filed as cell-based. The following applies: Staphylococcus aureus, MRSA|NRS70, read-out: MIC MRSA. In outline:
as §1

[6] abbreviates: BW25113, read-out: MIC ECΔtolC MH.
Where [7] appears, read: BW25113, read-out: MIC ECΔtolC MH+BP.

Structures are written as SMILES. ≈ marks a conversion by molar mass, not a printed value. Read-outs that look alike come from different tables or passages of the source.

For `O=C(N[C@H]1COC(=O)[C@@H](NC(=O)c2cccc(O)c2O)COC(=O)[C@@H](NC(=O)c2cccc(O)c2O)COC1=O)c1cccc(O)c1O` [enterobactin], the pM in data set [1] is 35.6.
In the case of `CC1(C)SC2C(NC(=O)C(NC(=O)C3=C(O)C(Cc4ccccc4)NC3=O)c3ccccc3)C(=O)N2C1C(=O)O` (stereo not drawn) [Compound 2781], the MIC in data set [2] (Escherichia coli, ATCC35218, read-out: MIC ATCC 35218 (Low-level TEM-1) - CLV) is greater than 200 µg/mL; in the data set with E. coli BW25113, 100 µg/mL (≈ 177 µM); in the data set on B. anthracis sterne it was 3.13 µg/mL (≈ 5.54 µM); with E. faecalis ATCC33186, 25 µg/mL (≈ 44.3 µM); in the data set with S. pneumoniae R6, less than 0.2 µg/mL; in the data set with P. vulgaris ATCC 33420 it was 6.25 µg/mL (≈ 11.1 µM). Also, the MIC in the data set with P. aeruginosa PA01 (PA01, read-out: MIC PA) is 12.5 µg/mL (≈ 22.1 µM); with P. aeruginosa PA01 (PA01, read-out: MIC PA MH), 12.5 µg/mL (≈ 22.1 µM); in the data set with P. aeruginosa PA01 (PA01, read-out: MIC PA MH+BP), 6.25 µg/mL (≈ 11.1 µM); with P. aeruginosa PA01 (PA01, read-out: MIC PA MH+CCCP), 3.13 µg/mL (≈ 5.54 µM); in the data set on P. aeruginosa PA01 (PA01, read-out: MIC PA −) it was 12.5 µg/mL (≈ 22.1 µM); in [3], less than 0.2 µg/mL. Moreover, the MIC worked out at 0.78 µg/mL (≈ 1.38 µM) in the data set on B. subtilis ATCC23857; 0.39 µg/mL (≈ 0.691 µM) in the data set with S. pyogenes ATCC700294; 3.13 µg/mL (≈ 5.54 µM) in the data set with P. mirabilis ATCC 25933; 3.13 µg/mL (≈ 5.54 µM) in data set [4] (BW25113, read-out: MIC ECΔtolC); 3.13 µg/mL (≈ 5.54 µM) in data set [4] (setting [6]); 3.13 µg/mL (≈ 5.54 µM) in data set [4] (setting [7]). Also, the MIC in data set [5] was 6.25 µg/mL (≈ 11.1 µM); in the data set on S. aureus NRS 70 (MRSA), 25 µg/mL (≈ 44.3 µM). Also, the “MIC ATCC 35218 (Low-level TEM-1) + CLV” value in data set [2] (with clavulanic acid (6 µg/ml)) is 25 µg/mL. Also, the “MIC EC MH+BP/CCCP” value against E. coli BW25113 came out at 3.13 µg/mL (≈ 5.54 µM). Besides, in the data set on E. coli BW25113, the “MIC EC +” value stood at 6.25 µg/mL. The “MIC PA MH+BP/CCCP” value with P. aeruginosa PA01 was 1.56 µg/mL (≈ 2.76 µM). In the data set on P. aeruginosa PA01, the “MIC PA +” value worked out at 3.13 µg/mL. Also, the “MIC ECΔtolC MH+BP/CCCP” value in [4] ({}) worked out at 1.56 µg/mL (≈ 2.76 µM). Besides, in data set [4] ({}), the “MIC ECΔtolC MH+CCCP” value worked out at 1.56 µg/mL (≈ 2.76 µM). In data set [5], the “MIC ECΔampC +” value worked out at 3.13 µg/mL.
Consider `CC(C)CC1NC(=O)C(C(=O)NC(C(=O)NC2C(=O)N3C2SC(C)(C)C3C(=O)O)c2ccccc2)=C1O` (stereo not drawn) [Compound 1903], for which, in the data set with E. coli BW25113, the “MIC EC MH+BP/CCCP” value was determined as 12.5 µg/mL (≈ 23.6 µM). Further, the “MIC EC +” value in the data set with E. coli BW25113 worked out at 12.5 µg/mL. The MIC was determined as 50 µg/mL (≈ 94.2 µM) in the data set with E. coli BW25113; 3.13 µg/mL (≈ 5.9 µM) in the data set on B. anthracis sterne; 25 µg/mL (≈ 47.1 µM) with E. faecalis ATCC33186; 0.39 µg/mL (≈ 0.735 µM) with S. pneumoniae R6; 25 µg/mL (≈ 47.1 µM) in the data set with P. vulgaris ATCC 33420; 12.5 µg/mL (≈ 23.6 µM) with P. aeruginosa PA01 (PA01, read-out: MIC PA). For the same molecule, the MIC in the data set on P. aeruginosa PA01 (PA01, read-out: MIC PA MH) is 12.5 µg/mL (≈ 23.6 µM); in the data set on P. aeruginosa PA01 (PA01, read-out: MIC PA MH+BP), 12.5 µg/mL (≈ 23.6 µM); with P. aeruginosa PA01 (PA01, read-out: MIC PA MH+CCCP), 3.13 µg/mL (≈ 5.9 µM); with P. aeruginosa PA01 (PA01, read-out: MIC PA −) it was 12.5 µg/mL (≈ 23.6 µM); in [3], 0.78 µg/mL (≈ 1.47 µM); with B. subtilis ATCC23857, 1.56 µg/mL (≈ 2.94 µM). For the same molecule, the MIC with S. pyogenes ATCC700294 worked out at 0.39 µg/mL (≈ 0.735 µM); in the data set on P. mirabilis ATCC 25933 it was 12.5 µg/mL (≈ 23.6 µM); in [4] (BW25113, read-out: MIC ECΔtolC), 6.25 µg/mL (≈ 11.8 µM); in data set [4] (setting [6]), 6.2 µg/mL (≈ 11.7 µM); in data set [4] (setting [7]), 1.56 µg/mL (≈ 2.94 µM); in data set [5], 6.25 µg/mL (≈ 11.8 µM). In addition, in the data set with S. aureus NRS 70 (MRSA), the MIC stood at 25 µg/mL (≈ 47.1 µM). In the data set on P. aeruginosa PA01, the “MIC PA MH+BP/CCCP” value amounted to 1.56 µg/mL (≈ 2.94 µM). Further, the “MIC PA +” value in the data set on P. aeruginosa PA01 was 6.25 µg/mL. For the same molecule, the “MIC ECΔtolC MH+CCCP” value in data set [4] (E. coli BW25113 ΔtolC JW5503-1, MH broth containing 50 µg/ml CCCP) worked out at 1.56 µg/mL (≈ 2.94 µM). Moreover, the “MIC ECΔampC +” value in data set [5] came to 1.56 µg/mL.
